We go through 63 compounds from ChEMBL document CHEMBL1125878, “Aminoalkynyldithianes. A new class of calcium channel blockers” (J Med Chem, 1991).

The structures appear in SMILES notation. pIC50: −log10 of the molar value. A value given as a limit tells only on which side of the number the result lay.

What all share (format): functional
The species entered for test [1] is Cavia porcellus. In words: Antagonism of calcium-induced contractions of guinea pig ileal strips. In a few lines: (§1)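 Guinea pig ileal strips held at 0.5 g resting tension, equilibrated 60 min, isometric recording. Depolarized with KCl (80 mM) 6 min, then cumulative CaCl2 0.2-8.0 mM; wash, control curve, then curves with three drug concentrations added right after KCl (6 min). Kb = concentration giving 2-fold rightward shift, from EC50 ratios; means of 3-10 experiments ± SE.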

Test [2] can be described thus: The compound was tested for inhibition of calcium influx into neuronal (NG108-15) cells. The following applies: Mus musculus. Put shortly:
(§2)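 NG108-15 cells, differentiated with dibutyryl cAMP (1.0 mM, 4 days), loaded with Quin 2-AM (100 μM) 1 h at 37 °C, washed. Suspensions (ca. 3 × 10^6 cells) at 37 °C preincubated 1 min with drug, then depolarized with KCl (50 mM); fluorescence ex 339/em 492 nm. IC50 = half-maximal fluorescence decrease, logit analysis; means ± SE.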

Test [3] can be described thus: The compound was tested for inhibition of calcium influx into neuronal (NG108-15) cells. The following applies: Mus musculus. Put shortly: as §2
For test [4], the species on record is Cavia porcellus. In words: The compound was tested for antagonism of calcium-induced contractions of guinea pig ileal strips. Put shortly:
as §1

The Kb is the equilibrium dissociation constant of an antagonist, usually derived from a functional assay. In the case of `CN(CC#CCCC1SCCCS1)CCc1ccc2ccccc2c1`, in the test listed under Cavia porcellus [1], the Kb was 4.73 µM.

With `CN(CC#CCCC1(C2(O)c3ccccc3Oc3ccccc32)SCCCS1)CCCCc1ccccc1`, in the test filed under Cavia porcellus [1], the Kb is 1.9 µM.

Consider `CCN(CC)CC#CCCC1(Cc2ccccc2)SCCCS1`, for which the Kb in the test listed under Cavia porcellus [1] was determined as 1.96 µM.

As for `CN(C)CC#CCCC1(C2(O)c3ccccc3Sc3ccc(Cl)cc32)SCCCS1` (stereo not drawn), the Kb in the test listed under Cavia porcellus [1] is 2.33 µM.

For `CN(CC#CCCCC1SCCCS1)CCc1ccccc1`, in the test filed under Cavia porcellus [1], the Kb was found to be 4.15 µM.

As for `CN(CC#CCCC1SCCCS1)CCCCc1ccccc1`, in the test filed under Cavia porcellus [1], the Kb turned out to be 3.43 µM.

As a reminder, the pIC50 is the IC50 on a negative log10 scale, so that one unit is a factor of ten. Take `CN(CC#CCCC1(c2ccccc2)SCCCS1)CCc1ccccc1`: in the test listed under Cavia porcellus [1], the Kb turned out to be 1.74 µM. Besides, in test [2], the pIC50 was 5.27.

In the case of `CN1CCN(CC#CCCC2(C3(O)c4ccccc4Oc4ccccc43)SCCCS2)CC1`, the Kb in the test listed under Cavia porcellus [1] was found to be 0.49 µM.

For the compound `CN(CC#CCCC1SCCCS1)CCCc1ccccc1`, the Kb in the test filed under Cavia porcellus [1] stood at 2.98 µM.

`CN(CC#CCCCC1SCCCS1)Cc1ccccc1`: in the test listed under Cavia porcellus [1], the Kb turned out to be 4.45 µM.

As for `CCN(CC)CC#CCCCC1(C2(O)c3ccccc3Oc3ccccc32)SCCCS1`, the antagonist dissociation constant (Kb) in the test listed under Cavia porcellus [1] worked out at 0.17 µM. For the same compound, the pIC50 in test [2] was 6.00.

On to `CN(CC#CCCC1(C2(O)c3ccccc3Sc3ccc(Cl)cc32)SCCCS1)CCCc1ccccc1` (stereo not drawn), for which, in the test filed under Cavia porcellus [1], the Kb was over 7 µM.

As to `CN(CC#CCCC1(C(O)(c2ccccc2)c2ccccc2)SCCCS1)CCc1ccccc1`, in the test filed under Cavia porcellus [1], the Kb was determined as 2.65 µM.

With `CCCN(CC#CCC1(c2ccccc2)SCCCS1)CCC`, the Kb in the test listed under Cavia porcellus [1] came out at 1.01 µM. For the same compound, the pIC50 in test [2] is 5.77.

As for `CN(CC#CCCC1(C(O)(c2ccccc2)c2ccccc2)SCCCS1)Cc1ccccc1`, in the test listed under Cavia porcellus [1], the Kb turned out to be 3.17 µM.

For `CCN(CC)CC#CCCCCC1SCCCS1`, in the test filed under Cavia porcellus [1], the Kb is over 5 µM.

`OC1(C2(CCC#CCN3CCCCC3)SCCCS2)c2ccccc2Sc2ccccc21`: the Kb in the test filed under Cavia porcellus [1] came to 3.66 µM.

Regarding `CCN(CC#CCCC1(C2(O)c3ccccc3Oc3ccccc32)SCCCS1)C(C)C`, in the test listed under Cavia porcellus [1], the Kb stood at 0.46 µM.

Consider `CCN(CC)CC#CCCC1(C(C)(O)c2ccccc2)SCCCS1` (stereo not drawn), for which the Kb in the test filed under Cavia porcellus [1] was 2.51 µM.

As for `CN(CC#CCCC1(C(O)(c2ccccc2)C2CCCCC2)SCCCS1)CCc1ccccc1` (stereo not drawn), in the test filed under Cavia porcellus [1], the Kb stood at 3.75 µM.

As to `CN(CC#CCCC1(C2(O)c3ccccc3Sc3ccccc32)SCCCS1)CCCCc1ccccc1`, the Kb in the test filed under Cavia porcellus [1] was determined as 3.4 µM.

On to `CN(CC#CCCC1SCCCS1)CCc1cccc2ccccc12`, for which the antagonist dissociation constant (Kb) in the test filed under Cavia porcellus [1] was determined as 1.52 µM.

Take `CCN(CC)CC#CCCC1(C2(O)CCCc3ccccc32)SCCCS1` (stereo not drawn): the Kb in the test listed under Cavia porcellus [1] was 0.83 µM.

For `COc1ccc(CCN(C)CC#CCCC(O)(c2ccccc2)C2SCCCS2)cc1OC` (stereo not drawn), the Kb in the test listed under Cavia porcellus [1] came to 1.23 µM. In addition, the pIC50 in test [2] was 5.74.

For `CN(CC#CCCC1SCCCS1)Cc1ccccc1`, in the test filed under Cavia porcellus [1], the Kb was 8.02 µM.

On to `CCCN(CC#CCCCC1(C2(O)c3ccccc3Sc3ccccc32)SCCCS1)CCC`, for which, in the test filed under Cavia porcellus [1], the Kb stood at 0.77 µM.

Take `CCN(CC)CC#CCCC(O)(c1ccccc1)C1SCCCS1` (stereo not drawn): the Kb in the test listed under Cavia porcellus [1] is 6.7 µM. For the same compound, the pIC50 in test [2] was 4.75.

As for `CCN(CC)CC#CCCC1(c2ccccc2)SCCCS1`, the Kb in the test filed under Cavia porcellus [1] was 0.9 µM. The pIC50 in test [2] is 5.17.

As for `OC1(C2(CCC#CCN3CCCCC3)SCCCS2)c2ccccc2Sc2ccc(Cl)cc21` (stereo not drawn), the Kb in the test filed under Cavia porcellus [1] is 6.09 µM.

Regarding `CCN(C)CC#CCCC1(C2(O)c3ccccc3Sc3ccc(Cl)cc32)SCCCS1` (stereo not drawn), the antagonist equilibrium constant (Kb) in the test filed under Cavia porcellus [1] worked out at 2.53 µM.

For the compound `CCN(C)CC#CCCC1SCCCS1`, in test [2], the pIC50 is under 5.00.

On to `CCCN(CC#CCCCC1(C2(O)c3ccccc3Oc3ccccc32)SCCCS1)CCC`, for which the Kb in the test filed under Cavia porcellus [1] was found to be 0.47 µM.

As to `CN(C)CC#CCCC1(C2(O)c3ccccc3Oc3ccccc32)SCCCS1`, the Kb in the test listed under Cavia porcellus [1] is 1.15 µM.

Consider `CCN(CC)CC#CCCC1(C2(O)c3ccccc3Sc3ccccc32)SCCCS1`, for which, in the test filed under Cavia porcellus [1], the Kb came to 0.13 µM.

With `CC(C)N(CC#CCCCC1(C2(O)c3ccccc3Oc3ccccc32)SCCCS1)C(C)C`, in the test filed under Cavia porcellus [1], the Kb was found to be 0.2 µM. Besides, the pIC50 in test [2] is 5.34.

In the case of `OC1(C2(CCC#CCN3CCCCC3)SCCCS2)c2ccccc2Oc2ccccc21`, in the test filed under Cavia porcellus [1], the Kb amounted to 0.39 µM. In addition, in test [2], the pIC50 is 5.19.

For the compound `CCOC(=O)C1=C(C)NC(C)=C(C(=O)OC)C1c1cccc([N+](=O)[O-])c1` (stereo not drawn) [NITRENDIPINE], the Kb in the test filed under Cavia porcellus [1] was 0.002 µM. The pIC50 in test [2] was 7.80.

With `CCN(CC)CC#CCCC1(C2(O)c3ccccc3C=Cc3ccccc32)SCCCS1`, the Kb in the test listed under Cavia porcellus [1] was found to be 0.3 µM.

Consider `CN(CC#CCCC1(C2(O)c3ccccc3Sc3ccccc32)SCCCS1)CCCc1ccccc1`, for which the Kb in the test listed under Cavia porcellus [1] worked out at 4.16 µM.

Regarding `OCCN1CCN(CC#CCCC2SCCCS2)CC1`, in the test filed under Cavia porcellus [1], the Kb is over 10 µM.

With `COc1ccc(CCN(C)CC#CCC2(c3ccccc3)SCCCS2)cc1OC`, the Kb in the test listed under Cavia porcellus [1] amounted to 1.17 µM. In test [2], the pIC50 is 5.82.

`CCN(CC)CC#CCCCCC1(C2(O)c3ccccc3Oc3ccccc32)SCCCS1`: in the test filed under Cavia porcellus [1], the Kb was determined as 1.74 µM.

With `COc1ccc(N(C)CC#CCCC2SCCCS2)cc1OC`, in the test filed under Cavia porcellus [1], the Kb was 2.22 µM.

As to `CCN(CC)CC#CCCC1(C(O)(c2ccccc2)C2CCCCC2)SCCCS1` (stereo not drawn), in the test listed under Cavia porcellus [1], the Kb was 1.14 µM.

For `CN(CC#CCCC(O)(c1ccccc1)C1SCCCS1)CCc1ccccc1` (stereo not drawn), in the test listed under Cavia porcellus [1], the Kb stood at 2.25 µM. The pIC50 in test [2] is 5.80.

For `CCN(CC)CC#CCC1(c2ccccc2)SCCCS1`, the Kb in the test filed under Cavia porcellus [1] was 4.27 µM. In addition, in test [2], the pIC50 was 5.19.

Regarding `COc1ccc(CCN(C)CCCC(C#N)(c2ccc(OC)c(OC)c2)C(C)C)cc1OC` (stereo not drawn) [VERAPAMIL], the antagonist dissociation constant (Kb) in the test listed under Cavia porcellus [1] amounted to 0.02 µM. The pIC50 in test [2] was 5.19.

As for `CN(CC#CCCC1SCCCS1)Cc1ccc2ccccc2c1`, in the test filed under Cavia porcellus [1], the Kb worked out at 8.33 µM.

Consider `CCN(C)CC#CCCC1(C2(O)c3ccccc3Sc3ccccc32)SCCCS1`, for which the Kb in the test listed under Cavia porcellus [1] amounted to 0.57 µM.

With `CN(CC#CCCC1(C(O)(c2ccccc2)c2ccccc2)SCCCS1)CCCc1ccccc1`, the Kb in the test listed under Cavia porcellus [1] was found to be 1.63 µM.

With `CCN(CC)CC#CCCC1(C2(O)CCOc3ccccc32)SCCCS1` (stereo not drawn), in the test filed under Cavia porcellus [1], the Kb is 1.94 µM.

For `COc1ccc([C@@H]2Sc3ccccc3N(CCN(C)C)C(=O)[C@@H]2OC(C)=O)cc1` [DILTIAZEM], the pIC50 in test [3] is 4.83. For the same compound, the Kb in the test listed under Cavia porcellus [4] was found to be 0.047 µM.

As for `CCN(CC)CC#CCCC1(C(O)(c2ccccc2)C2CCCC2)SCCCS1` (stereo not drawn), in the test filed under Cavia porcellus [1], the Kb stood at 0.98 µM.

Take `CCN(CC)CC#CCCC1(C2(O)c3ccccc3Oc3ccccc32)SCCCS1`: the Kb in the test filed under Cavia porcellus [1] stood at 0.16 µM. Also, the pIC50 in test [2] was 5.64.

As for `CN(CC#CCCC1SCCCS1)CCc1ccccc1`, the Kb in the test listed under Cavia porcellus [1] amounted to 2.27 µM.

Regarding `CN(CC#CCCC1(C2(O)c3ccccc3Oc3ccccc32)SCCCS1)CCCc1ccccc1`, the antagonist equilibrium constant (Kb) in the test listed under Cavia porcellus [1] was 3.09 µM.

Consider `CCN(CC)CC#CCCC1(C2(O)c3ccccc3Sc3ccc(Cl)cc32)SCCCS1` (stereo not drawn), for which the Kb in the test filed under Cavia porcellus [1] turned out to be 0.33 µM.

For `CN(C)CC#CCCC1(C2(O)c3ccccc3Sc3ccccc32)SCCCS1`, the Kb in the test listed under Cavia porcellus [1] was determined as 0.68 µM.

In the case of `CCN(C)CC#CCCC1(C2(O)c3ccccc3Oc3ccccc32)SCCCS1`, the Kb in the test listed under Cavia porcellus [1] was found to be 1.51 µM.

In the case of `CCCN(CC#CCCCC1SCCCS1)CCC`, in the test filed under Cavia porcellus [1], the Kb was 7.5 µM.

For the compound `CCN(CC)CC#CCCC1(C2(O)c3ccccc3CCc3ccccc32)SCCCS1`, the Kb in the test filed under Cavia porcellus [1] was determined as 1.27 µM.

Consider `COc1ccc(CCN(C)CC#CCCC(O[Si](C)(C)C)(c2ccccc2)C2SCCCS2)cc1OC` (stereo not drawn), for which, in the test filed under Cavia porcellus [1], the Kb was determined as 0.57 µM.

As to `CCN(CC)CC#CCCC1(C(c2ccccc2)c2ccccc2)SCCCS1`, the Kb in the test filed under Cavia porcellus [1] is 0.5 µM.
